Reference: ChEMBL document CHEMBL2331253, “Atropisomeric dihydroanthracenones as inhibitors of multiresistant Staphylococcus aureus” (J Med Chem, 2013)
≈ marks a conversion by molar mass, not a printed value. Calls of active or inactive are those of the source. The rule behind the calls is not given here.

What was measured:
Staphylococcus aureus [1] = experiment: Antibacterial activity against Staphylococcus aureus subsp. aureus Mu50 assessed as growth inhibition measured at 5 mins interval over 20 hrs by spectrophotometric analysis relative to control; format: functional
In short: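 S. aureus Mu50 was grown in Mueller−Hinton broth at 37 °C with shaking between reads. Dilution and inoculum were as for broth microdilution, with compound at 0.031–64 μg/mL. OD600 was read at 5 min intervals over 20 h against an untreated control. Run in triplicate.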

Staphylococcus aureus [2] = experiment: (§1) Antibacterial activity against amoxicillin, chloramphenicol, ciprofloxacin, clindamycin, erythromycin, fosmidomycin, gentamycin, kanamycin, nitrofurantoin, telithromycin, methicillin-resistant Staphylococcus aureus 25697 assessed as growth inhibition by CLSI broth microdilution method; format: functional
In short: (§2)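 MICs determined by CLSI broth microdilution in Mueller–Hinton broth. Inoculum was prepared by direct colony suspension, at 5 × 10^5 CFU/mL.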

Enterococcus faecium = experiment: Antibacterial activity against clarithromycin, erythromycin, telithromycin, vancomycin-resistant Enterococcus faecium 6011 assessed as growth inhibition by CLSI broth microdilution method; format: functional; in short: as §2
Bacillus subtilis [3] = experiment: Antibacterial activity against Bacillus subtilis subsp. subtilis str. 168 trpC2 assessed as growth inhibition by CLSI broth microdilution method; format: functional
Bacillus subtilis [4] = experiment: Induction of liaI promoter in Bacillus subtilis IS34 promoter at 64 ug/mL after 3 hrs by luciferase reporter gene assay; format: functional, organism-based
In short: (§3)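 Promoter–firefly luciferase fusions were built in B. subtilis IS34. Luminescence was read in a plate reader and expressed as percent of the untreated control. One representative experiment.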

Klebsiella pneumoniae = experiment: Antibacterial activity against doxycycline, kanamycin-resistant Klebsiella pneumoniae ATCC 27799 assessed as growth inhibition by CLSI broth microdilution method; format: functional; in short: as §2
Pseudomonas aeruginosa = experiment: Antibacterial activity against ceftazidime, ciprofloxacin, cefepime, gentamycin, imipenem, meropenem, piperacillin/tazobactam-resistant Pseudomonas aeruginosa 63230 assessed as growth inhibition by CLSI broth microdilution method; format: functional; in short: as §2
Staphylococcus aureus [5] = experiment: Antibacterial activity against Staphylococcus aureus ATCC 29213 assessed as growth inhibition by CLSI broth microdilution method; format: functional; in short: as §2
Streptococcus pneumoniae = experiment: Antibacterial activity against Streptococcus pneumoniae ATCC 49619 assessed as growth inhibition by CLSI broth microdilution method; format: functional
Staphylococcus aureus [6] = experiment: (§4) Antibacterial activity against ceftazidime, clarithromycin, ciprofloxacin, clindamycin, doxycycline, erythromycin, methicillin, moxifloxacin, kanamycin, telithromycin, rifampicin, methicillin-resistant, vancomycin-intermediate Staphylococcus aureus subsp. aureus Mu50 assessed as growth inhibition by CLSI broth microdilution method; format: functional; in short: as §2
Bacillus subtilis [7] = experiment: Induction of bmrC promoter in Bacillus subtilis IS34 promoter at 64 ug/mL after 3 hrs by luciferase reporter gene assay; format: functional, organism-based; in short: as §3
THP-1 [8] = experiment: Cytotoxicity against human THP1 cells assessed as growth inhibition after 48 hrs by Alamar blue assay; format: cell-based; conditions: THP-1, 48 h
In short: (§5)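 THP-1 cells were kept in RPMI-1640 with 10% FCS. BALB/3T3 cells were kept in DMEM with 10% FCS. Cells were plated at 10^4 per well without antibiotics and exposed to 0.016−32 μg/mL (final, 0.32% DMSO) for 48 h at 37 °C, 5% CO2. AlamarBlue was added for 24 h more. Fluorescence (ex 560/em 600 nm) was expressed relative to untreated cells.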

Enterococcus faecalis = experiment: Antibacterial activity against clarithromycin, erythromycin, moxifloxacin, telithromycin, vancomycin-resistant Enterococcus faecalis UW 2689 assessed as growth inhibition by CLSI broth microdilution method; format: functional; in short: as §2
Escherichia coli [9] = experiment: Antibacterial activity against ciprofloxacin-resistant Escherichia coli WT-3-1 MB2 assessed as growth inhibition by CLSI broth microdilution method; format: functional; in short: as §2
BALB/3T3 [10] = experiment: Cytotoxicity against mouse BALB/3T3 cells assessed as growth inhibition after 48 hrs by Alamar blue assay; format: cell-based; conditions: BALB/3T3, 48 h; in short: as §5
Escherichia coli [11] = experiment: Antibacterial activity against Escherichia coli ATCC 25922 assessed as growth inhibition by CLSI broth microdilution method; format: functional
Bacillus subtilis [12] = experiment: Induction of recA promoter in Bacillus subtilis YB3001 using 4-methylumbelliferyl beta D-galactopyranoside as substrate incubated for 3 hrs prior to substrate addition measured after 1 hr by beta galactosidase reporter gene assay relative to control; format: functional
In short: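 recA–β-galactosidase reporter in B. subtilis YB3001. Twofold compound dilutions in lysogeny broth were inoculated with mid-exponential cells and incubated 3 h at 37 °C, then frozen at −20 °C overnight. Cells were lysed with lysozyme (30 min, 37 °C) and Triton X-100. MUG was added and incubated 1 h at 25 °C. Fluorescence read at ex 360/em 450 nm.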

Bacillus subtilis [13] = experiment: Induction of yorB promoter in Bacillus subtilis IS34 after 3 hrs at 0.01 to 100 ug/ml by luciferase reporter gene assay; format: functional; in short: as §3
Streptococcus pyogenes = experiment: Antibacterial activity against doxycycline-intermediate Streptococcus pyogenes 014327 assessed as growth inhibition by CLSI broth microdilution method; format: functional
Bacillus subtilis [14] = experiment: Antibacterial activity against Bacillus subtilis subsp. subtilis str. 168 trpC2 assessed as growth inhibition measured at 5 mins interval over 20 hrs by spectrophotometric analysis relative to control; format: functional, organism-based
In short: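 B. subtilis 168 trpC2 was grown in lysogeny broth, shaken, at 37 °C. Dilution and inoculum were as for broth microdilution. OD600 was read every 5 min over 20 h in untreated versus treated cultures.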

Streptococcus agalactiae = experiment: Antibacterial activity against doxycycline-intermediate Streptococcus agalactiae 013761 assessed as growth inhibition by CLSI broth microdilution method; format: functional
Bacillus subtilis [15] = experiment: Induction of helD promoter in Bacillus subtilis IS34 at 64 ug/mL after 3 hrs by luciferase reporter gene assay; format: functional, organism-based; in short: as §3
Bacillus subtilis [16] = experiment: Antibacterial activity against Bacillus subtilis subsp. subtilis str. 168 trpC2 assessed as induction of SOS response-mediated DNA degradation at 0.125 ug/mL after 120 mins by DAPI staining-based fluorescence microscopic analysis; format: functional, organism-based
In short: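 B. subtilis 168 trpC2 was grown in lysogeny broth to OD600 0.1−0.3, then treated in plates at 37 °C with shaking. Aliquots were taken 30−180 min after addition and stained 60 s with DAPI (1 μg/mL stock). Cells were immobilized on 1% agarose slides and imaged by phase contrast and fluorescence. Performed twice.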

Bacillus subtilis [17] = experiment: Induction of yorB promoter in Bacillus subtilis IS34 after 3 hrs at 0.001 to 10 ug/ml by luciferase reporter gene assay; format: functional; in short: as §3
Bacillus subtilis [18] = experiment: Induction of yorB promoter in Bacillus subtilis IS34 after 3 hrs by luciferase reporter gene assay relative to control; format: functional; in short: as §3
Staphylococcus aureus [19] = experiment: as §1, with “assessed as concentration required for partial growth inhibition” for “assessed as growth inhibition”; format: functional
Bacillus subtilis [20] = experiment: Antibacterial activity against Bacillus subtilis subsp. subtilis str. 168 trpC2 assessed as concentration required for partial growth inhibition by CLSI broth microdilution method; format: functional
Staphylococcus aureus [21] = experiment: as §4, with “assessed as concentration required for partial growth inhibition” for “assessed as growth inhibition”; format: functional
Staphylococcus aureus [22] = experiment: Antibacterial activity against Staphylococcus aureus ATCC 29213 assessed as concentration required for partial growth inhibition by CLSI broth microdilution method; format: functional
BALB/3T3 [23] = experiment: Cytotoxicity against mouse BALB/3T3 cells assessed as growth inhibition up to 32 ug/mL after 48 hrs by Alamar blue assay; format: cell-based; conditions: balb/3t3, 48 h; in short: as §5
THP-1 [24] = experiment: Cytotoxicity against human THP1 cells assessed as growth inhibition up to 32 ug/mL after 48 hrs by Alamar blue assay; format: cell-based; conditions: thp-1, 48 h; in short: as §5

Compound | growth inhibition (GI) (Staphylococcus aureus [1]) | MIC (Staphylococcus aureus [2]) [µg/mL] | MIC (Enterococcus faecium) [µg/mL] | MIC (Bacillus subtilis [3]) [µg/mL] | Activity (Bacillus subtilis [4]) | MIC (Klebsiella pneumoniae) [µg/mL] | MIC (Pseudomonas aeruginosa) [µg/mL] | MIC (Staphylococcus aureus [5]) [µg/mL] | MIC (Streptococcus pneumoniae) [µg/mL] | MIC (Staphylococcus aureus [6]) [µg/mL] | Activity (Bacillus subtilis [7]) | IC50 (THP-1 [8]) [µg/mL] | MIC (Enterococcus faecalis) [µg/mL] | MIC (Escherichia coli [9]) [µg/mL] | IC50 (BALB/3T3 [10]) [µg/mL] | MIC (Escherichia coli [11]) [µg/mL] | Activity (Bacillus subtilis [12]) | MIC (Streptococcus pyogenes) [µg/mL] | MIC (Streptococcus agalactiae) [µg/mL] | Activity (Bacillus subtilis [15]) | other results
COc1cc2cc3c(c(O)c2c(O)c1-c1c(O)cc2c(O)c4c(cc2c1O)CC(C)(O)CC4=O)C(=O)CC(C)(O)C3 (single isomer, unassigned; atropisomer) [FLAVOMANNIN D] | Dose-dependent effect | 8 (≈ 14.3 µM) | > 64 | 64 (≈ 114 µM) | inactive | > 64 | > 64 | 8 (≈ 14.3 µM) | 64 (≈ 114 µM) | 8 (≈ 14.3 µM) | inactive | > 32 | 32 (≈ 57.1 µM) | > 64 | > 32 | > 64 | Active | 64 (≈ 114 µM) | > 64 | inactive | concentration giving maximal yorB promoter induction (Bacillus subtilis [13]): 2 µg/mL; growth inhibition (GI) (Bacillus subtilis [14]): Active
O=C(O)c1cn(C2CC2)c2cc(N3CCNCC3)c(F)cc2c1=O [CIPROFLOXACIN] |  |  |  |  |  |  |  |  |  |  |  |  |  |  |  |  | Active |  |  |  | Activity (Bacillus subtilis [16]): Active; fold change (FC) (Bacillus subtilis [17]): 20
CO[C@@]12[C@H](COC(N)=O)C3=C(C(=O)C(C)=C(N)C3=O)N1C[C@@H]1N[C@@H]12 |  |  |  |  |  |  |  |  |  |  |  |  |  |  |  |  | Active |  |  |  | 
Cc1cc(O)c2c(c1)C(=O)c1cc(O)c(-c3c(O)cc4c(O)c5c(cc4c3O)CC(C)(O)CC5=O)c(O)c1C2=O (single isomer, unassigned; atropisomer) [Talaromannin B] | Dose-dependent effect | 16 (≈ 29.5 µM) | > 64 | > 64 | inactive | > 64 | > 64 | 16 (≈ 29.5 µM) | 32 (≈ 59 µM) | 8 (≈ 14.7 µM) | inactive | > 32 | 64 (≈ 118 µM) | > 64 | > 32 | > 64 | Active | 32 (≈ 59 µM) | 64 (≈ 118 µM) | inactive | Activity (Bacillus subtilis [18]): Active; MIC (Staphylococcus aureus [19]): 8 µg/mL (≈ 14.7 µM); concentration giving maximal yorB promoter induction (Bacillus subtilis [13]): 8 µg/mL; growth inhibition (GI) (Bacillus subtilis [14]): Active
Cc1cc(O)c2c(c1)C(=O)c1cc(O)cc(O)c1C2=O [EMODIN] |  | 2 (≈ 7.4 µM) | > 64 | 16 (≈ 59.2 µM) | inactive | > 64 | > 64 | 4 (≈ 14.8 µM) | 1 (≈ 3.7 µM) | 4 (≈ 14.8 µM) | inactive | 32 (≈ 118 µM) | 16 (≈ 59.2 µM) | > 64 | 32 (≈ 118 µM) | > 64 | inactive | > 64 | > 64 | inactive | MIC (Bacillus subtilis [20]): 8 µg/mL (≈ 29.6 µM); MIC (Staphylococcus aureus [21]): 2 µg/mL (≈ 7.4 µM); Activity (Bacillus subtilis [13]): inactive; MIC (Staphylococcus aureus [22]): 2 µg/mL (≈ 7.4 µM)
CC1(O)CC(=O)c2c(cc3cc(O)c(-c4c(O)cc5cc6c(c(O)c5c4O)C(=O)CC(C)(O)C6)c(O)c3c2O)C1 (single isomer, unassigned; atropisomer) [FLAVOMANNIN A] | Dose-dependent effect | 8 (≈ 14.6 µM) | > 64 | > 64 | inactive | > 64 | > 64 | 16 (≈ 29.3 µM) | > 64 | 16 (≈ 29.3 µM) | inactive | > 32 | > 64 | > 64 | > 32 | > 64 |  | > 64 | > 64 | inactive | Activity (Bacillus subtilis [18]): Active; fold change (FC) (Bacillus subtilis [12]): <2; Activity (Bacillus subtilis [13]): inactive; growth inhibition (GI) (Bacillus subtilis [14]): Active
Cc1cc(O)c2c(c1)C(=O)c1c(c(O)cc(O)c1-c1c(O)cc(O)c3c1C(=O)c1cc(C)cc(O)c1C3=O)C2=O [SKYRIN] |  | 4 (≈ 7.43 µM) | 32 (≈ 59.4 µM) | 4 (≈ 7.43 µM) | inactive | > 64 | > 64 | 4 (≈ 7.43 µM) | 4 (≈ 7.43 µM) | 2 (≈ 3.71 µM) | inactive |  | 16 (≈ 29.7 µM) | > 64 |  | > 64 | inactive | > 64 | > 64 | inactive | growth inhibition (GI) (BALB/3T3 [23]): Non-toxic; growth inhibition (GI) (THP-1 [24]): Non-toxic; Activity (Bacillus subtilis [13]): inactive; MIC (Staphylococcus aureus [22]): 2 µg/mL (≈ 3.71 µM)
COc1cc2cc3c(c(O)c2c(O)c1-c1c(O)cc2cc4c(c(O)c2c1O)C(=O)CC(C)(O)C4)C(=O)CC(C)(O)C3 (single isomer, unassigned; atropisomer) [FLAVOMANNIN C] | Dose-dependent effect | 32 (≈ 57.1 µM) | > 64 | > 64 | inactive | > 64 | > 64 | 64 (≈ 114 µM) | > 64 | 16 (≈ 28.5 µM) | inactive | > 32 | 32 (≈ 57.1 µM) | > 64 | > 32 | > 64 |  | > 64 | > 64 | inactive | Activity (Bacillus subtilis [13]): inactive; growth inhibition (GI) (Bacillus subtilis [14]): Active
